Rows were chosen to be rich in hits. Some 4% of all compounds tested hit in one or more screens of this group.
Rev-RRE block: HIV-1 Rev-RRE binding inhibitors, primary screen, biochemical, FRET, protein-RNA interaction | Rev peptide-RRE RNA binding | inhibition, % at 8 µM | 0.79% of 97,000 active;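 active = inhibition above the screen-wide mean plus 3 SD, cut at about 35% in these data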;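 also: 0% = median DMSO wells and 100% = median Neomycin B control wells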
Target sequence (P05866 whole entry, looked up): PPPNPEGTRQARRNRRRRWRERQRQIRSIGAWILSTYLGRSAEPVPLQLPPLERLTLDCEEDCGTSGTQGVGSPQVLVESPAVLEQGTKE
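Test system: labelled RRE RNA duplex and labelled Rev peptide. Times: 5 min compound–RNA preincubation, then 15 min with peptide, 25 °C. Doses: single-dose 8 µM. Measured by: FRET, excitation 480 nm, emission 540 nm donor and 671 nm acceptor. Measure: % inhibition of FRET ratio versus controls.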
ERb coact inh: inhibitors of ERβ-SRC1 coactivator interaction, primary screen, biochemical, TR-FRET, ERβ LBD, SRC-1 peptide; inhibition, % at 25.6 µM; AID 633, 2007; Estrogen receptor beta (Homo sapiens), Q92731; TR-FRET ER-beta LBD / SRC1-Cy5 peptide binding; receptor agonist-loaded with 1 µM estradiol; 1.3% of 86,000 active;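 active = compounds whose percent inhibition of the receptor-coactivator binding signal exceeds about 50% in the single-dose screen, limit read from the data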;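 also: 0% = receptor plus peptide wells without compound and 100% = peptide-only wells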
ERa coact inh: ERα–SRC-1 coactivator interaction inhibitors, primary screen, biochemical, TR-FRET, ERα LBD, estradiol-bound; Estrogen receptor (Homo sapiens), P03372; TR-FRET ER-alpha LBD / SRC-1 peptide; inhibition, % at 25.6 µM; 1.7% of 86,000 active; AID 629, 2007; in the data active = inhibition above about 50%;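 also: 0% = receptor plus peptide control and 100% = peptide only without receptor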
FAK blocker: FAK kinase inhibitors, primary screen, biochemical | 0.84% of 97,000 active | Focal adhesion kinase 1 (Homo sapiens), Q05397 | biochemical FAK kinase activity assay | inhibition, %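 (tested at 7 µM)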; in the data active = inhibition above about 19%;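 also: 0% = DMSO and 100% = reference compound high control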
Smad3 inh: Smad3/FoxH1 peptide binding inhibitors, primary screen, biochemical, TR-FRET; TR-FRET Smad3/Dy647-FoxH1 peptide binding, europium anti-His; AID 630, 2007; Mothers against decapentaplegic homolog 3 (Homo sapiens), P84022; 0.29% of 88,000 active; inhibition, % at 25 µM;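 active = compounds that reduce the energy-transfer binding signal between the protein and its labelled peptide by more than half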;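 also: 0% = Smad3 plus labelled peptide maximal FRET and 100% = peptide-only background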
Target sequence (P84022 whole entry, looked up): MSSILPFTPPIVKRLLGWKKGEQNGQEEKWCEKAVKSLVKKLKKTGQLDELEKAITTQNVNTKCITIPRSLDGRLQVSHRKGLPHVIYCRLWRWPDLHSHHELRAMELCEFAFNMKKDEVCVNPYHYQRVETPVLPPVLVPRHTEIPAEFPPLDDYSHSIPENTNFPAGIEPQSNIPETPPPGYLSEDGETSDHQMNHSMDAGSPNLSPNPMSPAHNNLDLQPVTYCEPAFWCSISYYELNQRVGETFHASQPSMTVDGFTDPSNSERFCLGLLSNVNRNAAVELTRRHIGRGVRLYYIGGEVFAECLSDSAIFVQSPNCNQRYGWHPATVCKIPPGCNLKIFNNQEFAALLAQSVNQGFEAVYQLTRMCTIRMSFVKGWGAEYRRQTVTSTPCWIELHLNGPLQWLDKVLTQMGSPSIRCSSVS
ERa coact pot: enhancers of ERα–SRC-1 coactivator binding, primary screen, biochemical, TR-FRET, ERα LBD, low estradiol; Estrogen receptor (Homo sapiens), P03372; coactivator binding (% of control), % at 25.6 µM; TR-FRET ERalpha-LBD/SRC-Cy5 coactivator binding, 2 h; 100 = basal binding, no effect; 1.3% of 86,000 active; AID 639, 2007; in the data active = activity above about 200%;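 also: binding measured in presence of low estradiol as agonist stimulus; 0% = peptide alone without receptor and 100% = receptor with peptide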
Active calls of the source: *; / = not tested or not shown; [ ] = remark or other dose.

SMILES | Rev-RRE block | ERb coact inh | ERa coact inh | FAK blocker | Smad3 inh | ERa coact pot
N=c1c(C(=O)NCc2ccc3c(c2)OCO3)cc2c(=O)n3ccccc3nc2n1Cc1cccnc1 | / | 57.2* | 91.6*[fluorescence artefact?] | / | 12.5 | 4.5
CCOc1ncccc1C(=O)OCC(=O)Nc1cc(C(=O)OC)ccc1C(=O)OC | / | 18.6 | -4.4 | / | -23.6 | 372.1*[fluorescence artefact?]
O=C(O)/C(=C\c1ccc(O)cc1)c1cccc2ccccc12 | / | / | / | / | 1.4 | /
Cc1ccsc1C1NC(=O)c2c(sc3c2CCN(C)C3)N1 (stereo not given) | 99.7*[fluorescence artefact?] | -11.5 | -24.8 | -1.2 | -3.4 | 119.1
CCC1CCCCN1C(=O)Cn1c(C(=O)OC)cc2ccsc21 (stereo not given) | -0.6 | -2.2 | 8.7 | -4.0 | 9.2 | 110.2
c1ccc(-c2noc(-c3ccc4c(c3)OCO4)n2)nc1 | / | 56.7* | 61.6*[fluorescence artefact?] | / | 6.8 | 45.0
CCNc1ccc2noc3c2c1C(=O)c1ccccc1-3 | 138.2*[fluorescence artefact?] | 4.8 | -2.4 | 48.6* | 3.7 | 176.8
O=C(O)c1cc(S(=O)(=O)Nc2ccc3oc(=O)sc3c2)ccc1O | 2.6 | 55.3*[fluorescence artefact?] | 42.8 | 0.9 | -7.5 | 59.7
COc1ccc(CN2CC(C(=O)NCCCN3CCN(C)CC3)CC2=O)cc1 (stereo not given) | 4.6 | -0.4 | -1.0 | -0.2 | 6.8 | 110.8
Cc1ccc(-c2csc3ncnc(OCC(=O)NC(=O)NCc4ccco4)c23)cc1 | / | 37.8 | 56.4*[fluorescence artefact?] | / | 9.7 | 68.5
O=S(=O)(N1CCCCC1)N1CCN(CC(O)COc2ccc3cc(Br)ccc3c2)CC1 (stereo not given) | 4.5 | -7.5 | -5.5 | 0.7 | 12.4 | 253.3*
C=CCn1c(=N)c(C(=O)OCC)cc2c(=O)n3cc(C)ccc3nc21 | / | 0.4 | 6.6 | / | 4.3 | 117.5
Cc1cccc(NC(=O)Cn2nnc(-c3ccc(CN4CCCC4)cc3)n2)c1C | 4.2 | 17.0 | 11.2 | 2.3 | 4.2 | 204.3*[fluorescence artefact?]
CC1CCN(CC[S-])CC1.O.O.[Cl][Pt] | / | / | / | / | 5.6 | /
CCCOC(=O)Nc1nc2ccccc2o1 | 38.2* | -6.4 | -7.5 | 0.7 | 0.7 | 121.2
CCCSc1nc2c(cnn2-c2ccccc2)c(=O)[nH]1 | / | 13.4 | -5.6 | / | -2.8 | 201.1*
O=S(=O)(c1ccc2ccccc2c1)N1CCN(S(=O)(=O)c2ccc3ccccc3c2)CC1 | / | / | / | / | 90.5* | /
Cc1sc2ncnc(NCc3cccs3)c2c1C | 9.6 | -9.9 | -18.0 | 7.6 | 5.7 | 103.3
COc1ccc(OC)c(/C=c2\sc3nc(-c4cccs4)nn3c2=O)c1 | 57.4* | 17.5 | 39.0 | -0.2 | -5.3 | 73.8
N#C/C(=C/c1ccc(N2CCOCC2)o1)c1nc2ccccc2[nH]1 | 135.8*[fluorescence artefact?] | -10.4 | -40.5 | 4.4 | 17.2 | 98.9
Cc1cccc(N2C(=O)c3cccc4c(N(C)CCO)ccc(c34)C2=O)c1 | 128.7*[fluorescence artefact?] | -6.0 | -5.2 | 1.4 | 20.5 | 122.8
CCCCCCc1cc2cc(C(N)=O)c(=N)oc2cc1O | 87.0*[fluorescence artefact?] | -0.7 | 7.3 | 0.1 | 3.9 | 76.7
Cc1[nH]c2ccccc2c1/C=C/c1cc[n+](C)cc1 | 138.2*[fluorescence artefact?] | / | / | 2.1 | / | /
O=C(O)NCC1CCCCC1 (tested in a mixture with another compound) | / | / | / | / | 4.2 | /
CCn1c(SCC(=O)Nc2cc(C)on2)nc2sc3c(c2c1=O)CCCC3 | 2.0 | 20.1 | 24.4 | -1.9 | 1.9 | 95.8
COc1ccc(C2C(C(=O)c3cccs3)=C(O)C(=O)N2c2nncs2)cc1 (stereo not given) | 102.0*[fluorescence artefact?] | 4.7 | -9.5 | -3.8 | 2.7 | 93.8
NC(=O)SCC(=O)Nc1ccc2ncccc2c1 | / | / | / | / | 40.5 | /
CN(C)CCCN=c1c2ccccc2n(C)c2[nH]c(=O)n(C)c(=O)c12 | / | / | / | / | -1.1 | /
O=C(O)C1CCCCC1C(=O)Nc1cccc2ccccc12 (stereo not given) | 2.7 | -4.7 | -12.3 | -1.1 | 10.9 | 94.9
O=C(O)C(F)(F)C(F)(F)C(F)(F)C(F)(F)C(=O)O | / | / | / | / | 6.0 | /
